Results: ChEMBL document CHEMBL1122172, “Syntheses and diuretic activity of 1,2-dihydro-2-(3-pyridyl)-3H-pyrido[2,3-d]pyrimidin-4-one and related compounds” (1982)
Values joined by “and” are separate entries in the source; they are usually repeats but may differ in a detail not shown here. Identical values can stand only once.

Key:
Assay type in all cases: functional, Urine
[1] = test system: Rattus norvegicus; test: Diuretic activity by measuring the urinary output at the dose of 50 mg/kg
Outline: (§1)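 Groups of eight male Sprague–Dawley-derived rats, fasted 18 h with water ad libitum, received oral doses by dosing needle in 5% acacia–isotonic saline; the vehicle served as control. Rats were placed in metabolism cages with no food or water, and urine was collected for 5 h. Bladders were then emptied by pulling at the tail base (modified Lipschitz method).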

[2] = test system: Rattus norvegicus; test: Total K+ milliequivalents excretion in diuretic test at the dose of 25 mg/kg
Outline: (§2)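 Male Sprague–Dawley rats (195–225 g) were fasted and deprived of water for 18 h. The compound was given orally, dissolved in 25 mL/kg saline; controls got saline alone. Groups of eight were housed as pairs in metabolism cages. Urine volume was read at 2 and 5 h, with total Na+, Cl− and K+ mequiv excreted. Values are mean ± SEM, N = 8.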

[3] = test system: Rattus norvegicus; test: Total Na+ milliequivalents excretion in diuretic test at the dose of 25 mg/kg; outline: as §2
[4] = test system: Rattus norvegicus; test: Total Cl- milliequivalents excretion in diuretic test at the dose of 50 mg/kg
[5] = test system: Rattus norvegicus; test: Diuretic activity by measuring the urinary output at the dose of 25 mg/kg; outline: as §2
[6] = test system: Rattus norvegicus; test: Total Cl- milliequivalents excretion in diuretic test at the dose of 25 mg/kg; outline: as §2
[7] = test system: Rattus norvegicus; test: Diuretic activity by measuring the urinary output at the dose of 100 mg/kg; outline: as §1
[8] = test system: Rattus norvegicus; test: Diuretic activity by measuring the urinary output at the dose of 400 mg/kg; outline: as §1
[9] = test system: Rattus norvegicus; test: Total Cl- milliequivalents excretion in diuretic test at the dose of 75 mg/kg
[10] = test system: Rattus norvegicus; test: Diuretic activity by measuring the urinary output at the dose of 75 mg/kg; outline: as §1
[11] = test system: Rattus norvegicus; test: Total Na+ milliequivalents excretion in diuretic test at the dose of 75 mg/kg; conditions: 75 mg/kg
[12] = test system: Rattus norvegicus; test: Diuretic activity by measuring the urinary output after 5 hr at the dose of 25 mg/kg
Outline: (§3)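 Male Sprague–Dawley rats (195–225 g) were fasted and deprived of water for 18 h, then dosed orally with compound dissolved in 25 mL/kg saline. Controls got 25 mL/kg saline alone. Groups of eight were used, housed two rats per metabolism cage right after dosing. Urine volume was collected at 2 h and 5 h after dosing. Values are mean ± SEM per cage pair, N = 8.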

[13] = test system: Rattus norvegicus; test: Diuretic activity by measuring the urinary output after 2 hr at the dose of 25 mg/kg; outline: as §3
[14] = test system: Rattus norvegicus; test: Diuretic activity by measuring the urinary output after 5 hr at the dose of 81 mg/kg; outline: as §3
[15] = test system: Rattus norvegicus; test: Total Na+ milliequivalents excretion in diuretic test at the dose of 3 mg/kg
Outline: (§4)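 Oral dosing was in 25 mL/kg saline to male Sprague–Dawley rats (195–225 g) after 18 h without food or water, with saline-only controls. Groups of eight were kept two per metabolism cage. Urinary Na+, Cl− and K+ were reported as total mequiv excreted, with electrolyte analysis done externally. Values are mean ± SEM of two rats per cage, N = 8.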

[16] = test system: Rattus norvegicus; test: Diuretic activity by measuring the urinary output after 2 hr at the dose of 9 mg/kg; outline: as §3
[17] = test system: Rattus norvegicus; test: Total Cl- milliequivalents excretion in diuretic test at the dose of 3 mg/kg; outline: as §4
[18] = test system: Rattus norvegicus; test: Total K+ milliequivalents excretion in diuretic test at the dose of 3 mg/kg; outline: as §4
[19] = test system: Rattus norvegicus; test: Total Na+ milliequivalents excretion in diuretic test at the dose of 27 mg/kg; outline: as §4
[20] = test system: Rattus norvegicus; test: Diuretic activity by measuring the urinary output after 2 hr at the dose of 27 mg/kg; outline: as §3
[21] = test system: Rattus norvegicus; test: Total Cl- milliequivalents excretion in diuretic test at the dose of 27 mg/kg; outline: as §4
[22] = test system: Rattus norvegicus; test: Diuretic activity by measuring the urinary output after 5 hr at the dose of 9 mg/kg; outline: as §3
[23] = test system: Rattus norvegicus; test: Total Na+ milliequivalents excretion in diuretic test at the dose of 9 mg/kg; outline: as §4
[24] = test system: Rattus norvegicus; test: Total Na+ milliequivalents excretion in diuretic test at the dose of 81 mg/kg; outline: as §4
[25] = test system: Rattus norvegicus; test: Diuretic activity by measuring the urinary output after 5 hr at the dose of 27 mg/kg; outline: as §3
[26] = test system: Rattus norvegicus; test: Diuretic activity by measuring the urinary output after 2 hr at the dose of 3 mg/kg; outline: as §3
[27] = test system: Rattus norvegicus; test: Diuretic activity by measuring the urinary output after 2 hr at the dose of 81 mg/kg; outline: as §3
[28] = test system: Rattus norvegicus; test: Total K+ milliequivalents excretion in diuretic test at the dose of 27 mg/kg; outline: as §4
[29] = test system: Rattus norvegicus; test: Total Cl- milliequivalents excretion in diuretic test at the dose of 9 mg/kg; outline: as §4
[30] = test system: Rattus norvegicus; test: Total K+ milliequivalents excretion in diuretic test at the dose of 81 mg/kg; outline: as §4
[31] = test system: Rattus norvegicus; test: Total K+ milliequivalents excretion in diuretic test at the dose of 9 mg/kg; outline: as §4
[32] = test system: Rattus norvegicus; test: Total Cl- milliequivalents excretion in diuretic test at the dose of 81 mg/kg; outline: as §4
[33] = test system: Rattus norvegicus; test: Diuretic activity by measuring the urinary output after 5 hr at the dose of 3 mg/kg; outline: as §3

Question: How did the Control [1] turn out when `Cn1cccc1C1NC(=O)c2cccnc2N1` (stereo unspecified) was run?
Answer: 113%

Question: And the Excretion [2]?
Answer: 0.3 m equiv

Question: And the Excretion [3]?
Answer: 1.5 m equiv

Question: What about the Excretion [4] of the same compound?
Answer: 1 m equiv

Question: And the Control [5]?
Answer: 124%

Question: What about the Excretion [6] of the same compound?
Answer: 1.4 m equiv

Question: Which Control [7] does the source give for `O=C1NC(c2ccco2)Nc2ncccc21` (stereo unspecified) here?
Answer: 194%

Question: And the Control [8]?
Answer: 193%

Question: And the Control [5]?
Answer: 121%

Question: What does the source list for `O=C1NC(c2ccc(C(F)(F)F)cc2)Nc2ncccc21` (stereo unspecified)?
Answer: Excretion [2]: 0.4 m equiv; Excretion [9]: 1.3 m equiv; Excretion [3]: 1.3 m equiv; Control [10]: 98%; Control [5]: 106%; Excretion [11]: 1.2 m equiv and 0.4 m equiv; Excretion [6]: 1.4 m equiv

Question: With `CN1C(=O)c2cccnc2NC1c1ccco1` (stereo unspecified) as the compound, how does the Excretion [12] read?
Answer: 12.2 mL

Question: And the Excretion [2]?
Answer: 0.8 m equiv

Question: And the Control [7]?
Answer: 233%

Question: And the Excretion [13]?
Answer: 4.6 mL

Question: What about the Excretion [3] of the same compound?
Answer: 1.8 m equiv

Question: And the Control [8]?
Answer: 95%

Question: And the Control [5]?
Answer: 209%

Question: What about the Excretion [6] of the same compound?
Answer: 1.8 m equiv

Question: Which results are given for `CC(C)c1ccc(C2NC(=O)c3cccnc3N2)cc1` (stereo unspecified)?
Answer: Excretion [2]: 0.6 m equiv; Excretion [9]: 1.4 m equiv; Excretion [3]: 1.5 m equiv; Control [10]: 114%; Control [5]: 137%; Excretion [11]: 1.3 m equiv and 0.6 m equiv; Excretion [6]: 1.6 m equiv

Question: `O=C1NC(c2cc(Br)co2)Nc2ncccc21` (stereo unspecified) was tested. Which Control [7] did it give?
Answer: 94%

Question: And the Control [8]?
Answer: 110%

Question: What about the Control [5] of the same compound?
Answer: 101%

Question: How did the Control [7] turn out when `Oc1nc(-c2ccco2)nc2ncccc12` was run?
Answer: 212%

Question: What about the Control [8] of the same compound?
Answer: 36%

Question: What about the Control [5] of the same compound?
Answer: 167%

Question: How did the Excretion [2] turn out when `O=C1NC(c2cccnc2)Nc2[nH]cnc21` (stereo unspecified) was run?
Answer: 0.6 m equiv

Question: And the Excretion [3]?
Answer: 1.4 m equiv

Question: What about the Control [5] of the same compound?
Answer: 138%

Question: And the Excretion [6]?
Answer: 1.3 m equiv

Question: With `O=C1NC(c2cccnc2)Nc2ncccc21` (stereo unspecified) as the compound, how does the Excretion [14] read?
Answer: 19.6 mL

Question: And the Excretion [15]?
Answer: 1.4 m equiv

Question: And the Excretion [16]?
Answer: 3 mL

Question: And the Excretion [17]?
Answer: 1.6 m equiv

Question: What about the Excretion [18] of the same compound?
Answer: 0.4 m equiv

Question: And the Excretion [19]?
Answer: 2.2 m equiv

Question: And the Excretion [20]?
Answer: 10.4 mL

Question: What about the Excretion [12] of the same compound?
Answer: 21 mL

Question: And the Excretion [21]?
Answer: 2.6 m equiv

Question: What about the Excretion [2] of the same compound?
Answer: 0.6 m equiv

Question: What about the Excretion [22] of the same compound?
Answer: 7.6 mL

Question: And the Excretion [23]?
Answer: 1.1 m equiv

Question: What about the Excretion [24] of the same compound?
Answer: 2.6 m equiv

Question: What about the Control [7] of the same compound?
Answer: 220%

Question: And the Excretion [25]?
Answer: 20.1 mL

Question: What about the Excretion [13] of the same compound?
Answer: 8 mL

Question: What about the Excretion [3] of the same compound?
Answer: 2.5 m equiv

Question: What about the Excretion [26] of the same compound?
Answer: 4.4 mL

Question: And the Control [8]?
Answer: 185%

Question: What about the Excretion [27] of the same compound?
Answer: 6 mL

Question: And the Excretion [28]?
Answer: 0.6 m equiv

Question: What about the Excretion [29] of the same compound?
Answer: 1.3 m equiv

Question: And the Excretion [30]?
Answer: 0.4 m equiv

Question: And the Excretion [31]?
Answer: 0.4 m equiv

Question: What about the Control [5] of the same compound?
Answer: 221%

Question: What about the Excretion [32] of the same compound?
Answer: 2.6 m equiv

Question: And the Excretion [6]?
Answer: 2.8 m equiv

Question: And the Excretion [33]?
Answer: 8.1 mL

Question: What does the source list for `CN1C(=O)c2cccnc2NC1c1cccnc1` (stereo unspecified)?
Answer: Excretion [9]: 1.7 m equiv; Control [10]: 149%
